Test results: ChEMBL document CHEMBL3351385, “Synthesis and preliminary mechanistic evaluation of 5-(p-tolyl)-1-(quinolin-2-yl)pyrazole-3-carboxylic acid amides with potent antiproliferative activity on human cancer cell lines” (Eur J Med Chem, 2014)

Legend:
[1] = target: Mitogen-activated protein kinase 12 (Homo sapiens) (UniProt P53778); assay: Inhibition of p38gamma (unknown origin) assessed as remaining enzyme activity at 10 uM by radioactive [33P]-ATP filter binding assay
How it was run: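 Single-concentration screen against a 140-kinase panel. Done by the International Center for Kinase Profiling, University of Dundee, with a radioactive 33P-ATP filter-binding read-out.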

[2] = target: Serine/threonine-protein kinase N2 (Homo sapiens) (UniProt Q16513); assay: Inhibition of PRK2 (unknown origin) assessed as remaining enzyme activity at 10 uM by radioactive [33P]-ATP filter binding assay
Serine/threonine-protein kinase N2 (Homo sapiens), sequence (Q16513 whole entry, looked up): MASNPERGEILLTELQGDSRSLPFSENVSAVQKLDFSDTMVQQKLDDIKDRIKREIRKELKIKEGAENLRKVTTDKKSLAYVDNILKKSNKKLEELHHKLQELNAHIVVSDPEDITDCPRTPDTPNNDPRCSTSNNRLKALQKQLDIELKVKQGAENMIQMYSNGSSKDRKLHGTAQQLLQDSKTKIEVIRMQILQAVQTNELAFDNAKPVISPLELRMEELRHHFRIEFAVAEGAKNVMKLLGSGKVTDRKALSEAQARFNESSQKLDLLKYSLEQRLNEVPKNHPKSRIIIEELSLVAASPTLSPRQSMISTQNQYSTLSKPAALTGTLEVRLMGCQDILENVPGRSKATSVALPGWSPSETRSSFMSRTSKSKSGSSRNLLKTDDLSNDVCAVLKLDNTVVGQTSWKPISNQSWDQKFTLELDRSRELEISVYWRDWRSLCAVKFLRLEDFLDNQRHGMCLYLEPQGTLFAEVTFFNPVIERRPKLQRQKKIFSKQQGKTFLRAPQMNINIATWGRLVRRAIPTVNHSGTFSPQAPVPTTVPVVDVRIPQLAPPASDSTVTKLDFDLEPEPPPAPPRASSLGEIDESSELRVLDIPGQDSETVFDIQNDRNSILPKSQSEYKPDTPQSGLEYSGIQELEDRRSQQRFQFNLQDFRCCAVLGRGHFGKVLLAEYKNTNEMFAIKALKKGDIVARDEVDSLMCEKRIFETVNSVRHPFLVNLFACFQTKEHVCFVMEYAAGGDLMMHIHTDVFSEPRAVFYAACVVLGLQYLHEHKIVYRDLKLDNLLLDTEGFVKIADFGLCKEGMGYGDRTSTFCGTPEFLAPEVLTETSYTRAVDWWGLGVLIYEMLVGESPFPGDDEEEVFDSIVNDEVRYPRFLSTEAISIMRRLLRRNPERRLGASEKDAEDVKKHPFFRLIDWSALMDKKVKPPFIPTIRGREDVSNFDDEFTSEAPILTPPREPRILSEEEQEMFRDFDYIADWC

[3] = target: MAP kinase-activated protein kinase 2 (Homo sapiens) (UniProt P49137); assay: Inhibition of MAPKAPK2 (unknown origin) assessed as remaining enzyme activity at 10 uM by radioactive [33P]-ATP filter binding assay
[4] = target: Death-associated protein kinase 1 (Homo sapiens) (UniProt P53355); assay: Inhibition of DAPK1 (unknown origin) assessed as remaining enzyme activity at 10 uM by radioactive [33P]-ATP filter binding assay
How it was run: (§1)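 A single 10 µM concentration was tested across a 140-kinase panel. Activity was measured by a radioactive 33P-ATP filter-binding assay run at the International Center for Kinase Profiling, University of Dundee.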

[5] = target: Glycogen synthase kinase-3 beta (Homo sapiens) (UniProt P49841); assay: Inhibition of GSK3beta (unknown origin) assessed as remaining enzyme activity at 10 uM by radioactive [33P]-ATP filter binding assay
[6] = target: Aurora kinase B (Homo sapiens) (UniProt Q96GD4); assay: Inhibition of Aurora B (unknown origin) assessed as remaining enzyme activity at 10 uM by radioactive [33P]-ATP filter binding assay; how it was run: as §1
[7] = target: Serine/threonine-protein kinase MARK1 (Homo sapiens) (UniProt Q9P0L2); assay: Inhibition of MARK1 (unknown origin) assessed as remaining enzyme activity at 10 uM by radioactive [33P]-ATP filter binding assay
[8] = target: MAP/microtubule affinity-regulating kinase 3 (Homo sapiens) (UniProt P27448); assay: Inhibition of MARK3 (unknown origin) assessed as remaining enzyme activity at 10 uM by radioactive [33P]-ATP filter binding assay
[9] = target: Tyrosine-protein kinase CSK (Homo sapiens) (UniProt P41240); assay: Inhibition of CSK (unknown origin) assessed as remaining enzyme activity at 10 uM by radioactive [33P]-ATP filter binding assay; how it was run: as §1
Tyrosine-protein kinase CSK (Homo sapiens), sequence (P41240 2-450 limits assumed): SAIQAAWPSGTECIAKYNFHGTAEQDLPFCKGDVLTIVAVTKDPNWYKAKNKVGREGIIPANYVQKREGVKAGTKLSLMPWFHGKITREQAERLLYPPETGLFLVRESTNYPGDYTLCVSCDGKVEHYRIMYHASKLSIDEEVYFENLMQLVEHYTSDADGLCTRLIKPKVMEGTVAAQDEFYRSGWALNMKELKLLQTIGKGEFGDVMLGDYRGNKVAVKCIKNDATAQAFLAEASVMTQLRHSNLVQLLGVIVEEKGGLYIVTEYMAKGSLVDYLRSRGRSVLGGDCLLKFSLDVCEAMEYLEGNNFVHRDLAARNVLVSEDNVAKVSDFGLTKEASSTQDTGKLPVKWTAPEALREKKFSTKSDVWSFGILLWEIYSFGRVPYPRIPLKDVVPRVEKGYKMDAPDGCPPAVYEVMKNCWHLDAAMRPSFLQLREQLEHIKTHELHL

[10] = target: Tyrosine-protein kinase ABL1 (Homo sapiens) (UniProt P00519); assay: Inhibition of ABL (unknown origin) assessed as remaining enzyme activity at 10 uM by radioactive [33P]-ATP filter binding assay; how it was run: as §1
[11] = target: Tyrosine-protein kinase JAK2 (Homo sapiens) (UniProt O60674); assay: Inhibition of JAK2 (unknown origin) assessed as remaining enzyme activity at 10 uM by radioactive [33P]-ATP filter binding assay
[12] = target: Ephrin type-B receptor 2 (Homo sapiens) (UniProt P29323); assay: Inhibition of EPHB2 (unknown origin) assessed as remaining enzyme activity at 10 uM by radioactive [33P]-ATP filter binding assay; how it was run: as §1
[13] = target: Insulin-like growth factor 1 receptor (Homo sapiens) (UniProt P08069); assay: Inhibition of IGF1R (unknown origin) assessed as remaining enzyme activity at 10 uM by radioactive [33P]-ATP filter binding assay
[14] = target: Insulin receptor (Homo sapiens) (UniProt P06213); assay: Inhibition of IR (unknown origin) assessed as remaining enzyme activity at 10 uM by radioactive [33P]-ATP filter binding assay
[15] = target: Serine/threonine-protein kinase SIK3 (Homo sapiens) (UniProt Q9Y2K2); assay: Inhibition of SIK3 (unknown origin) assessed as remaining enzyme activity at 10 uM by radioactive [33P]-ATP filter binding assay
[16] = target: Tau-tubulin kinase 1 (Homo sapiens) (UniProt Q5TCY1); assay: Inhibition of TTBK1 (unknown origin) assessed as remaining enzyme activity at 10 uM by radioactive [33P]-ATP filter binding assay
Tau-tubulin kinase 1 (Homo sapiens), sequence (Q5TCY1 whole entry): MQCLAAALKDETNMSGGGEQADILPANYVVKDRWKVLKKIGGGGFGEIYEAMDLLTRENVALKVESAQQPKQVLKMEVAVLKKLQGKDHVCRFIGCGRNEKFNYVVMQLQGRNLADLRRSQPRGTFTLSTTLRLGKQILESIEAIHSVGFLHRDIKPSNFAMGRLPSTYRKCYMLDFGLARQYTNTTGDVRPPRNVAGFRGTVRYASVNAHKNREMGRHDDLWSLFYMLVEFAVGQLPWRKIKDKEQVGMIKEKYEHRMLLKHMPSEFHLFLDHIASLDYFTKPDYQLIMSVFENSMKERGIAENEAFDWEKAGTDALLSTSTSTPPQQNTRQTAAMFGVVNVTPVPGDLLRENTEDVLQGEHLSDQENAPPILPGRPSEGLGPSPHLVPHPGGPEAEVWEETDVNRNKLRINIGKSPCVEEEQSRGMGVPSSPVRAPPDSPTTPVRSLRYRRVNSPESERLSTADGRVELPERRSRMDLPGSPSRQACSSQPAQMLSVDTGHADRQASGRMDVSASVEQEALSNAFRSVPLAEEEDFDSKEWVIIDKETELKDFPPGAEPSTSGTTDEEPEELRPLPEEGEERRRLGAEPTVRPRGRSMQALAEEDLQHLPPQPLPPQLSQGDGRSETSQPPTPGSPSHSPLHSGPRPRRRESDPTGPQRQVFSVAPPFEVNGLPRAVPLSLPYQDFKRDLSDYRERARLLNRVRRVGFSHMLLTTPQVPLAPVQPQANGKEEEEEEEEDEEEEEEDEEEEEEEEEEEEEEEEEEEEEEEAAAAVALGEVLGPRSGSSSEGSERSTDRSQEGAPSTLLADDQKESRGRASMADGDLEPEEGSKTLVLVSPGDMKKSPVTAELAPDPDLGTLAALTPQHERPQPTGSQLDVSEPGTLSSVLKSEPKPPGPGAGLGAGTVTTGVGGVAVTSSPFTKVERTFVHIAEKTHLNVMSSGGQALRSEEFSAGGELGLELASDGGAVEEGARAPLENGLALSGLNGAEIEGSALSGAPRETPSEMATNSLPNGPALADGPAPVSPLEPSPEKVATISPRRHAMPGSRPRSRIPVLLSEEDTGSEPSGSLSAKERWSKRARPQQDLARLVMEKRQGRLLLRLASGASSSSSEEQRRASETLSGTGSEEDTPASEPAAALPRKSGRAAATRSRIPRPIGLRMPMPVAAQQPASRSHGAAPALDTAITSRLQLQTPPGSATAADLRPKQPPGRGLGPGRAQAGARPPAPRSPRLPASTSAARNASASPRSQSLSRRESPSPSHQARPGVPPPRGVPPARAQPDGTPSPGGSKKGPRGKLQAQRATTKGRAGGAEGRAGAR

[17] = target: Inhibitor of nuclear factor kappa-B kinase subunit epsilon (Homo sapiens) (UniProt Q14164); assay: Inhibition of IKKepsilon (unknown origin) assessed as remaining enzyme activity at 10 uM by radioactive [33P]-ATP filter binding assay
[18] = target: Serine/threonine-protein kinase TBK1 (Homo sapiens) (UniProt Q9UHD2); assay: Inhibition of TBK1 (unknown origin) assessed as remaining enzyme activity at 10 uM by radioactive [33P]-ATP filter binding assay
[19] = target: Serine/threonine-protein kinase pim-3 (Homo sapiens) (UniProt Q86V86); assay: Inhibition of PIM3 (unknown origin) assessed as remaining enzyme activity at 10 uM by radioactive [33P]-ATP filter binding assay
[20] = target: Homeodomain-interacting protein kinase 3 (Homo sapiens) (UniProt Q9H422); assay: Inhibition of HIPK3 (unknown origin) assessed as remaining enzyme activity at 10 uM by radioactive [33P]-ATP filter binding assay
[21] = target: Serine/threonine-protein kinase PAK 2 (Homo sapiens) (UniProt Q13177); assay: Inhibition of PAK2 (unknown origin) assessed as remaining enzyme activity at 10 uM by radioactive [33P]-ATP filter binding assay
[22] = target: Serine/threonine-protein kinase 24 (Homo sapiens) (UniProt Q9Y6E0); assay: Inhibition of MST3 (unknown origin) assessed as remaining enzyme activity at 10 uM by radioactive [33P]-ATP filter binding assay
[23] = target: Mitogen-activated protein kinase kinase kinase kinase 2 (Homo sapiens) (UniProt Q12851); assay: Inhibition of GCK (unknown origin) assessed as remaining enzyme activity at 10 uM by radioactive [33P]-ATP filter binding assay
Mitogen-activated protein kinase kinase kinase kinase 2 (Homo sapiens), sequence (Q12851 whole entry): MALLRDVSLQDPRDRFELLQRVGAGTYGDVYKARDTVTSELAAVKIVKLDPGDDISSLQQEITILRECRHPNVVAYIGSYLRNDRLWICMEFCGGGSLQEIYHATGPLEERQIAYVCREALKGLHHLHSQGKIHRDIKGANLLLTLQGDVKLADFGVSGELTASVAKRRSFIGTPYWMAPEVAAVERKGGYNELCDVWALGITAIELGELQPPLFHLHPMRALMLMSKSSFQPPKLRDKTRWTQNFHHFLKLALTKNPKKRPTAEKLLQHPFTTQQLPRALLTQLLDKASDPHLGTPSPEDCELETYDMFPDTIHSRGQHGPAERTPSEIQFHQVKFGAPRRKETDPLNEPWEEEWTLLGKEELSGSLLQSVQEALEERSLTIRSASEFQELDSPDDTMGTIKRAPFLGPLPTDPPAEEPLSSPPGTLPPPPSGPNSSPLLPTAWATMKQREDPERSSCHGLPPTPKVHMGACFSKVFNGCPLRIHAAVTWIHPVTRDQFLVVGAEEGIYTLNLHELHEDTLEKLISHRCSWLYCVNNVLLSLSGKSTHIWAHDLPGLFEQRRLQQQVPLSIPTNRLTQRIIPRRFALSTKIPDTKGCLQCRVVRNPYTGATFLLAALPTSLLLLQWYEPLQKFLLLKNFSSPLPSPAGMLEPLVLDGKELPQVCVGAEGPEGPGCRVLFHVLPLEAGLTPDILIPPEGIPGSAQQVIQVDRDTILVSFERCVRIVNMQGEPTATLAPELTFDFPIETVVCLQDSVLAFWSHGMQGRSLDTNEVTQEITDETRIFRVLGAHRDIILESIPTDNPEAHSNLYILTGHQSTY

[24] = target: Mitogen-activated protein kinase kinase kinase kinase 3 (Homo sapiens) (UniProt Q8IVH8); assay: Inhibition of MAP4K3 (unknown origin) assessed as remaining enzyme activity at 10 uM by radioactive [33P]-ATP filter binding assay
[25] = target: Mitogen-activated protein kinase kinase kinase 9 (Homo sapiens) (UniProt P80192); assay: Inhibition of MLK1 (unknown origin) assessed as remaining enzyme activity at 10 uM by radioactive [33P]-ATP filter binding assay
Mitogen-activated protein kinase kinase kinase 9 (Homo sapiens), sequence (P80192 whole entry, looked up): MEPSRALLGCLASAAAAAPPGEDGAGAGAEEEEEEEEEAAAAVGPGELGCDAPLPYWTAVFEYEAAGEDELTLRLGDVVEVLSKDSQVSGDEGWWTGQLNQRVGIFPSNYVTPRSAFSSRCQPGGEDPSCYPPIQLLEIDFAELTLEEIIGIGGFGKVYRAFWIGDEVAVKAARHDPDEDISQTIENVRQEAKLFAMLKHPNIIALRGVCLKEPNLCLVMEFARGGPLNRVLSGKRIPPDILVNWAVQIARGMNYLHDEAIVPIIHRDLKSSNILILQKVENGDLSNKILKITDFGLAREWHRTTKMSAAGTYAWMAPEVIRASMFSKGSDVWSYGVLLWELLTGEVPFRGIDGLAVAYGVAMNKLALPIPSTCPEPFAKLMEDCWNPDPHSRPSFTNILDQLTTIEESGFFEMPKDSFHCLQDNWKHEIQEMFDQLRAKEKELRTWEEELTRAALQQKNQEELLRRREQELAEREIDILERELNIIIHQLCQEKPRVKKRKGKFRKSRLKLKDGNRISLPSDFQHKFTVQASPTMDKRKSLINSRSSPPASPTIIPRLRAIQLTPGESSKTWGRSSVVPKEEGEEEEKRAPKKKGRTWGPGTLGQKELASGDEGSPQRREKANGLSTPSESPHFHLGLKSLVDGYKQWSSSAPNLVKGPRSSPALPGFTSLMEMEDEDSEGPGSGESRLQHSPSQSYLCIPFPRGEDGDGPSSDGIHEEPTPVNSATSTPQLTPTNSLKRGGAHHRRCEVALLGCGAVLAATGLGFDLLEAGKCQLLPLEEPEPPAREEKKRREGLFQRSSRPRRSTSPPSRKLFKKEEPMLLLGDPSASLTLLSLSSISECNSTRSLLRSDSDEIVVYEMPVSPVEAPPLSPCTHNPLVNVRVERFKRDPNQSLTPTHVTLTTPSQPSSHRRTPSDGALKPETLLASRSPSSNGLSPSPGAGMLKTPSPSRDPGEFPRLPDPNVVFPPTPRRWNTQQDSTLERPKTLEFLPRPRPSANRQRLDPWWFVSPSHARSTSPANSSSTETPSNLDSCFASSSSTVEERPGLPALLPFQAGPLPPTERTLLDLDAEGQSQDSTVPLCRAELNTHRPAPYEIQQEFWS

[26] = target: Dual specificity testis-specific protein kinase 1 (Homo sapiens) (UniProt Q15569); assay: Inhibition of TESK1 (unknown origin) assessed as remaining enzyme activity at 10 uM by radioactive [33P]-ATP filter binding assay
[27] = target: Serine/threonine-protein kinase OSR1 (Homo sapiens) (UniProt O95747); assay: Inhibition of OSR1 (unknown origin) assessed as remaining enzyme activity at 10 uM by radioactive [33P]-ATP filter binding assay
[28] = target: Serine/threonine-protein kinase ULK1 (Homo sapiens) (UniProt O75385); assay: Inhibition of ULK1 (unknown origin) assessed as remaining enzyme activity at 10 uM by radioactive [33P]-ATP filter binding assay
[29] = target: Serine/threonine-protein kinase ULK2 (Homo sapiens) (UniProt Q8IYT8); assay: Inhibition of ULK2 (unknown origin) assessed as remaining enzyme activity at 10 uM by radioactive [33P]-ATP filter binding assay

Mitogen-activated protein kinase 12 (Homo sapiens), sequence (P53778 whole entry): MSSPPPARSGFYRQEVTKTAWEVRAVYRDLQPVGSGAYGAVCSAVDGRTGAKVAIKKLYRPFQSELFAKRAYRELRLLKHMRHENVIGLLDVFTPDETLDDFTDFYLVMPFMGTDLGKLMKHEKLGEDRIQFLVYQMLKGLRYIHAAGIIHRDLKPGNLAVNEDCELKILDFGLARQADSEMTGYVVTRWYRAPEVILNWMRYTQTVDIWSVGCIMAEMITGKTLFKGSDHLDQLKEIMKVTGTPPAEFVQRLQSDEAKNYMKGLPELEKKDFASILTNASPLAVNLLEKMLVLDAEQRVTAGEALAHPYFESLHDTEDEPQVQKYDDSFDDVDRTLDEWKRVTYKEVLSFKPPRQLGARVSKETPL

Cc1ccc(-c2cc(C(=O)Nc3ccnc(Cl)c3)nn2-c2ccc3ccccc3n2)cc1
Activity [1]: 107% | Activity [2]: 98% | Activity [3]: 84% | Activity [4]: 112% | Activity [5]: 103% | Activity [6]: 104% | Activity [7]: 99% | Activity [8]: 103% | Activity [9]: 109% | Activity [10]: 84% | Activity [11]: 99% | Activity [12]: 114% | Activity [13]: 98% | Activity [14]: 96% | Activity [15]: 81% | Activity [16]: 104% | Activity [17]: 112% | Activity [18]: 93% | Activity [19]: 113% | Activity [20]: 100% | Activity [21]: 109% | Activity [22]: 106% | Activity [23]: 112% | Activity [24]: 90% | Activity [25]: 90% | Activity [26]: 76% | Activity [27]: 111% | Activity [28]: 136% | Activity [29]: 112%
